According to ChEMBL document CHEMBL1130379, “3-[2-(Pyrrolidin-1-yl)ethyl]indoles and 3-[3-(piperidin-1-yl)propyl]indoles: agonists for the h5-HT1D receptor with high selectivity over the h5-HT1B subtype” (J Med Chem, 1997):

Legend:
[1] = biological target: 5-hydroxytryptamine receptor 1B (Homo sapiens, UniProt P28222); experiment: Binding affinity to human cloned 5-hydroxytryptamine 1B receptor in CHO cells by [3H]5-HT binding displacement.; format: cell-based
[2] = biological target: T1, 5-hydroxytryptamine receptor 1D (Homo sapiens, UniProt P28221); experiment: Binding affinity by displacement to human cloned 5-hydroxytryptamine 1D receptor in CHO cells by [3H]5-HT displacement.; format: cell-based
T1 sequence (P28221 whole entry): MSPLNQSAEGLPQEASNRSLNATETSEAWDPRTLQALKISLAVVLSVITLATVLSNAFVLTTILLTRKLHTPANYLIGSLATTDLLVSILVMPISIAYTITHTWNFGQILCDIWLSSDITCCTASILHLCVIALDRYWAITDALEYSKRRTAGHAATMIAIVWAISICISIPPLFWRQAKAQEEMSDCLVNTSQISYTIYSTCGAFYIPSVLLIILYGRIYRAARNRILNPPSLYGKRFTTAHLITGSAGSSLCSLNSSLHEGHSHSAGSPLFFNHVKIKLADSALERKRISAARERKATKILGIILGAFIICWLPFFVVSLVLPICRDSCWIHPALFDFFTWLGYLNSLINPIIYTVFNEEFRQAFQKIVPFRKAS
In short: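 Cloned human 5-HT1D receptors were stably expressed in CHO cells. Compounds displaced [3H]-5-HT, used at the receptor's KD, and IC50 was read from the displacement. Values are the mean of two independent determinations, each run in triplicate.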

[3] = biological target: T1, 5-hydroxytryptamine receptor 1D; experiment: Measurement of agonist induced [35S]GTP-gamma-S, binding in CHO cells stably transfected with 5-hydroxytryptamine 1D receptor.; format: functional, cell-based
In short: (§1)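 Agonist-induced [35S]GTPγS binding was measured in CHO cells stably transfected with human 5-HT1D receptors. The output was EC50 together with intrinsic efficacy, expressed as percent of the maximal 5-HT response.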

[4] = Percent efficacy relative to 5-HT; format: functional; in short: as §1
[5] = biological target: Serotonin 1 receptors; 5-HT1B & 5-HT1D (Homo sapiens) (UniProt P28222+P28221); experiment: Binding selectivity for 5-HT 1D/1B receptors; format: protein assay
[6] = efficacy relative to 5-HT; format: functional
In short: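 Agonist-induced [35S]GTPγS binding in CHO cells stably transfected with human 5-HT1D receptors. Intrinsic efficacy is expressed as percent of the maximal 5-HT response.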

Chain of 5-hydroxytryptamine receptor 1B (P28222 whole entry): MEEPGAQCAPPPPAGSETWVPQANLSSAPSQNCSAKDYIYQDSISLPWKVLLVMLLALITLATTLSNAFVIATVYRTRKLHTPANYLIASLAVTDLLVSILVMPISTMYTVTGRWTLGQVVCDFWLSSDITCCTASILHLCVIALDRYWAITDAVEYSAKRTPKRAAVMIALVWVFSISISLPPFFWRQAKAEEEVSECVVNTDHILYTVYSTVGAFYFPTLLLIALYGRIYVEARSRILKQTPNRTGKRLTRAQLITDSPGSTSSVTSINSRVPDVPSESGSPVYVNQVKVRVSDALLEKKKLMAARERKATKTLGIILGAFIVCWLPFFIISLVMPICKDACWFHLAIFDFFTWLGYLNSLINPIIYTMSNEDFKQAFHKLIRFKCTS

Row | SMILES | IC50 [1] | IC50 [2] | EC50 [3] | Efficacy [4] | Selectivity ratio [5] | Efficacy [6]
1 | CN(C)CCc1c[nH]c2ccc(-n3cnnc3)cc12 | 1.4 nM | 0.3 nM | 0.45 nM | 117% | 4.7 | 
2 | CN(Cc1ccccc1)C1CCN(CCCc2c[nH]c3ccc(-n4cnnc4)cc23)CC1 | 145 nM | 2.2 nM | 1.6 nM | 94% | 66 | 
3 | OC[C@H](NC1CCN(CCCc2c[nH]c3ccc(-n4cnnc4)cc23)CC1)c1ccc(F)cc1 | 185 nM | 0.9 nM | 1.1 nM | 104% | 206 | 
4 | c1ccc(CNC[C@@H]2CCN(CCc3c[nH]c4ccc(-n5cnnc5)cc34)C2)cc1 | 47 nM | 0.5 nM | 0.93 nM | 100% | 94 | 
5 | CN(Cc1ccccc1)CC1CCN(CCCc2c[nH]c3ccc(-n4cnnc4)cc23)CC1 | 28 nM | 0.95 nM | 0.9 nM | 93% | 29 | 
6 | c1ccc(COC[C@@H]2CCN(CCc3c[nH]c4ccc(-n5cnnc5)cc34)C2)cc1 | 88 nM | 2.3 nM | 2.1 nM | 68% | 38 | 
7 | c1ccc(CO[C@@H]2CCN(CCc3c[nH]c4ccc(-n5cnnc5)cc34)C2)cc1 (stereo in doubt; 4b) [listing 1 of 2 here] |  |  |  | 81% | 23 | 
8 | c1ccc(CO[C@@H]2CCN(CCc3c[nH]c4ccc(-n5cnnc5)cc34)C2)cc1 (stereo in doubt; 4b) [listing 2 of 2 here] | 146 nM | 6.3 nM | 15 nM |  |  | 
9 | c1cc2[nH]cc(CCCN3CCCCC3)c2cc1-n1cnnc1 | 15 nM | 24 nM |  |  | 0.6 | 
10 | c1ccc(CO[C@@H]2CCN(CCc3c[nH]c4ccc(-n5cnnc5)cc34)C2)cc1 (stereo in doubt; 4c) [listing 1 of 2 here] |  |  |  | 84% | 12 | 
11 | c1ccc(CNC2CCN(CCCc3c[nH]c4ccc(-n5cnnc5)cc34)CC2)cc1 | 125 nM | 4.8 nM | 8 nM | 76% | 26 | 
12 | CN(Cc1ccccc1)C[C@@H]1CCN(CCc2c[nH]c3ccc(-n4cnnc4)cc23)C1 | 33 nM | 0.7 nM | 1.6 nM | 102% | 47 | 
13 | C[C@@H](NC1CCN(CCCc2c[nH]c3ccc(-n4cnnc4)cc23)CC1)c1ccccc1 | 35 nM | 0.35 nM | 1.5 nM | 96% | 100 | 
14 | O=C(c1ccc(F)cc1)C1CCN(CCn2c(=O)[nH]c3ccccc3c2=O)CC1 [KETANSERIN] | 6500 nM | 260 nM |  |  | 25 | 
15 | c1ccc(CNCC2CCN(CCc3c[nH]c4ccc(-n5cnnc5)cc34)C2)cc1 (single isomer, unassigned) | 50 nM | 1.6 nM | 4.1 nM | 102% | 31 | 
16 | c1ccc(CO[C@@H]2CCN(CCc3c[nH]c4ccc(-n5cnnc5)cc34)C2)cc1 (stereo in doubt; 4c) [listing 2 of 2 here] | 280 nM | 23 nM | 33 nM |  |  | 
17 | c1cc2[nH]cc(CCN3CCCCC3)c2cc1-n1cnnc1 | 568 nM | 200 nM |  |  | 3 | 
18 | c1cc2[nH]cc(CCN3CCCC3)c2cc1-n1cnnc1 | 30.2 nM | 3.4 nM | 2.6 nM | 120% | 9 | 
19 | OC[C@H](NC1CCN(CCCc2c[nH]c3ccc(-n4cnnc4)cc23)CC1)c1ccccc1 | 114 nM | 1.3 nM | 1.8 nM | 95% | 88 | 
20 | CN(Cc1ccccc1)[C@@H]1CCN(CCc2c[nH]c3ccc(-n4cnnc4)cc23)C1 | 210 nM | 38 nM |  |  | 5.5 | 
21 | CN(C)CCc1c[nH]c2ccc(Cn3cncn3)cc12 |  |  |  | 90% |  | 
22 | CNS(=O)(=O)Cc1ccc2[nH]cc(CCN(C)C)c2c1 |  |  |  |  |  | 100%
